These results are taken from ChEMBL document CHEMBL1140948, “Malaria-infected mice are cured by a single oral dose of new dimeric trioxane sulfones which are also selectively and powerfully cytotoxic to cancer cells” (J Med Chem, 2009).

SMILES strings stand for the structures.

A short description of data set [1]: Partition coefficient, log P of the compound. To be noted: octanol/water. Format: physicochemical.
Data set [2] deals with MEF. In words: Cytotoxicity against mouse wild type MEF cells after 72 hrs by SRB assay. It counts as cell-based. In short, it runs like this: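 Non-cancerous immortalized fibroblasts grown in DMEM with 10% FBS and 1% pen/strep at 37 °C, 5% CO2, allowed ≥5 h to attach. Dosed over a concentration range for 72 hr. Biomass by SRB: TCA fixation overnight at 4 °C, 0.057% SRB stain for 30 min, Tris solubilisation, A510. IC50 by logistic curve fitting, at least three experiments ± SEM.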
Background: Sulforhodamine B stains cellular protein and so reports cell mass.

For data set [3], the system named is HL-60. Description: Cytotoxicity against human HL60 cells after 72 hrs by MTS assay. To be noted: HL-60, 72 h. It counts as functional, cell-based. In short, it runs like this: (§1)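 Exposed to a range of compound concentrations for 72 hr. Viability by MTS/PMS, absorbance at 490 nm. IC50 from logistic dose-response fits, mean of at least three experiments ± SEM.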
On the technique in general: Tetrazolium assays rely on reduction of a dye to a coloured formazan, in cell work by metabolically active cells.

Data set [4] concerns SK-MEL-5. Description: Cytotoxicity against human SK-MEL-5 cells after 72 hrs by SRB assay. It counts as functional, cell-based. As to conditions: SK-MEL-5, 72 h. In short, it runs like this: (§2)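 Then 72 hr with a range of compound concentrations. Fixed overnight at 4 °C in 10% TCA, stained 30 min with 0.057% w/v sulforhodamine B in 1% acetic acid, dye solubilised in 10 mM Tris base, read at 510 nm.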

Data set [5] can be described thus: Cytotoxicity against human Hs888Lu cells after 72 hrs by SRB assay. It counts as cell-based. In short, it runs like this:
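Non-cancerous immortalized fibroblasts grown in DMEM with 10% FBS and 1% pen/strep at 37 °C, 5% CO2, allowed ≥5 h to attach. Dosed over a concentration range for 72 hr. IC50 by logistic curve fitting, at least three experiments ± SEM.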

For data set [6], the system named is UACC-62. In words: Cytotoxicity against human UACC62 cells after 72 hrs by SRB assay. As to conditions: UACC-62, 72 h. It counts as functional, cell-based. In short, it runs like this:
as §2

Data set [7] concerns U-937. In words: Cytotoxicity against human U937 cells after 72 hrs by MTS assay. Format: functional, cell-based. To be noted: U-937, 72 h. In short, it runs like this:
as §1

In data set [8] the test system is Mus musculus. In words: Toxicity in Plasmodium berghei ANKA infected BALB/c mice (Mus musculus) assessed as induction of adverse effects at 144 mg/kg, perorally administered as single dose. It counts as organism-based. On the set-up: dose 144 mg/kg, route oral. As to conditions: in vivo, po. In short, it runs like this:
(§3)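 Male 5-week-old mice of about 22 g, infected i.p. on day 0 with 2 × 10^7 P. berghei ANKA-parasitized erythrocytes. At 24 h they received one oral dose in 7:3 Tween 80:ethanol diluted with water, 5 mice per group. Animals were watched to day 30 for overt toxicity and behavioral change.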

Data set [9] deals with HeLa. In words: Cytotoxicity against human HeLa cells after 72 hrs by SRB assay. It counts as functional, cell-based. In short, it runs like this: as §2
Data set [10] concerns Mus musculus. Description: Toxicity in Plasmodium berghei ANKA infected perorally dosed BALB/c mice (Mus musculus) assessed as induction of behavioral changes administered as single dose. It counts as organism-based. As to conditions: in vivo, po. In short, it runs like this: as §3
The test system of data set [11] is Plasmodium berghei. In words: Antiplasmodial activity as survival in Plasmodium berghei ANKA infected BALB/c mice (Mus musculus) after single 13 mg/kg peroral dose. Format: functional. To be noted: route oral.
The subject of data set [12] is Plasmodium berghei. Description: Antiplasmodial activity as reduced parasitaemia in Plasmodium berghei ANKA infected BALB/c mice (Mus musculus) at 30 mg/kg peroral dose. To be noted: route oral. It counts as functional. On the set-up: scale not given: the % may be the effect or the level left.
For data set [13], the system named is Plasmodium berghei. In words: Antiplasmodial activity as survival in Plasmodium berghei ANKA infected BALB/c mice (Mus musculus) at 30 mg/kg peroral dose. Format: functional. As to conditions: route oral.

For orientation: logP means the decadic logarithm of the partition coefficient of the neutral form, usually between octanol and water. As for `CCN(CC)C(=O)OCc1ccc(S(=O)(=O)CC(C[C@H]2O[C@@H]3C[C@]4(C)CC[C@H]5[C@H](C)CC[C@@H]([C@H]2C)[C@@]35OO4)C[C@H]2O[C@@H]3C[C@]4(C)CC[C@H]5[C@H](C)CC[C@@H]([C@H]2C)[C@@]35OO4)cc1`, the logP in [1] (read-out: logP) is 8.3.

The term IC50 denotes the midpoint of a concentration-inhibition curve. Turning to `C[C@H]1[C@@H](CC(C[C@H]2O[C@@H]3C[C@]4(C)CC[C@H]5[C@H](C)CC[C@@H]([C@H]2C)[C@@]35OO4)CS(=O)(=O)c2ccc(COC(=O)N(C)C)cc2)O[C@@H]2C[C@]3(C)CC[C@H]4[C@H](C)CC[C@@H]1[C@@]24OO3`, the IC50 is greater than 50000 nM in [2]; 60 nM in [3]; 60 nM in data set [4]; greater than 50000 nM in data set [5]; 40 nM in [6]; 280 nM in data set [7]. This compound gave an IC50 in data set [9] of 110 nM. Moreover, the logP in data set [1] (read-out: logP) amounted to 7.6. For the same compound, the Activity result in [8] and in data set [10] was “Non-toxic” in each case.

As for `CCOP(=O)(OCC)OCc1ccc(S(=O)(=O)CC(C[C@H]2O[C@@H]3C[C@]4(C)CC[C@H]5[C@H](C)CC[C@@H]([C@H]2C)[C@@]35OO4)C[C@H]2O[C@@H]3C[C@]4(C)CC[C@H]5[C@H](C)CC[C@@H]([C@H]2C)[C@@]35OO4)cc1`, the logP in data set [1] (read-out: logP) worked out at 8.8.

For the compound `C[C@H]1[C@@H](CC(C[C@H]2O[C@@H]3C[C@]4(C)CC[C@H]5[C@H](C)CC[C@@H]([C@H]2C)[C@@]35OO4)CS(=O)(=O)CCCCCCO)O[C@@H]2C[C@]3(C)CC[C@H]4[C@H](C)CC[C@@H]1[C@@]24OO3`, the logP in data set [1] worked out at 9.5.

As to `C[C@H]1[C@@H](CC(C[C@H]2O[C@@H]3C[C@]4(C)CC[C@H]5[C@H](C)CC[C@@H]([C@H]2C)[C@@]35OO4)CS(=O)(=O)c2ccc(CO)cc2)O[C@@H]2C[C@]3(C)CC[C@H]4[C@H](C)CC[C@@H]1[C@@]24OO3`, the half-maximal inhibitory concentration (IC50) in data set [2] was greater than 50000 nM; in data set [3], 130 nM; in data set [4], 140 nM; in [5], greater than 50000 nM; in data set [6], 30 nM; in data set [7], 280 nM. In addition, the midpoint of inhibition in [9], the IC50, lay at 1100 nM. Also, the logP in [1] (read-out: logP) is 7.

`C[C@H]1[C@@H](CC(C[C@H]2O[C@@H]3C[C@]4(C)CC[C@H]5[C@H](C)CC[C@@H]([C@H]2C)[C@@]35OO4)CS(=O)(=O)Cc2ccc(F)cc2)O[C@@H]2C[C@]3(C)CC[C@H]4[C@H](C)CC[C@@H]1[C@@]24OO3`: the logP in data set [1] (read-out: logP) turned out to be 7.8.

In turn, `COc1cccc2c1C(=O)c1c(O)c3c(c(O)c1C2=O)C[C@@](O)(C(=O)CO)C[C@@H]3O[C@H]1C[C@H](N)[C@H](O)[C@H](C)O1` [DOXORUBICIN] came in with an IC50 in [2] of 3400 nM.

For `Cl.OC(c1cc(C(F)(F)F)nc2c(C(F)(F)F)cccc12)C1CCCCN1` (configuration not stated) [MEFLOQUINE HYDROCHLORIDE], the Survival in data set [11] worked out at 11 days.

In turn, `CC(C)(N)CNC(=O)C[C@H]1CC[C@]2(CC1)OO[C@]1(O2)C2CC3CC(C2)CC1C3` [OZ277] displayed an Activity in [12] of 99.95%. The compound also registered a Survival in [13] of 10.7 days.

Turning to `C[C@H]1[C@H](OC(=O)CCC(=O)[O-])O[C@@H]2O[C@@]3(C)CC[C@H]4[C@H](C)CC[C@@H]1[C@@]24OO3.[Na+]` [SODIUM ARESUNATE], the Survival in data set [13] came out at 7.6 days.
